Key:
Liver [1] = test: Drug uptake in Sprague-Dawley rat liver at 11.9 to 12.1 uCi, iv after 2 hrs by liquid scintillation counting; assay type: ADME, organism-based; conditions: in vivo, in the assay text read “gamma counting” for “liquid scintillation counting”
Outline: (§1)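 Five rats per time point were exsanguinated under ether. Organs were excised, rinsed, blotted and weighed. Duplicate samples were counted in a well-scintillation gamma counter (87% efficiency). Results are % administered dose/g, mean ± SEM.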

Pancreas [2] = test: Drug uptake in Sprague-Dawley rat pancreas at 11.9 to 12.1 uCi, iv after 2 hrs by liquid scintillation counting; assay type: ADME, organism-based; conditions: in vivo, in the assay text read “well-scintillation gamma counting” for “liquid scintillation counting”; outline: as §1
[3] = Drug uptake in Sprague-Dawley rat bone marrow at 11.9 to 12.1 uCi, iv after 0.5 hrs by liquid scintillation counting; assay type: ADME, organism-based; conditions: in vivo
Outline: (§2)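 Dosing was by tail vein under ether. Five rats were killed by exsanguination at each time. Organs were rinsed, blotted and weighed, with duplicate samples in cellulose acetate capsules. Samples were counted in a well-scintillation gamma counter at 87% efficiency. Results are % administered dose/g, mean ± SEM.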

[4] = Drug uptake in Sprague-Dawley rat dorsolateral prostate at 11.9 to 12.1 uCi, iv after 2 hrs by liquid scintillation counting; assay type: ADME, organism-based, Prostate gland; conditions: in vivo
Thyroid gland [5] = test: Drug uptake in Sprague-Dawley rat thyroid at 11.9 to 12.1 uCi, iv after 0.5 hrs by liquid scintillation counting; assay type: ADME, organism-based; conditions: in vivo; outline: as §1
Testes [6] = test: Drug uptake in Sprague-Dawley rat testes at 11.9 to 12.1 uCi, iv after 0.5 hrs by liquid scintillation counting; assay type: ADME, organism-based, Testis; conditions: in vivo; outline: as §1
Brain [7] = test: Drug uptake in Sprague-Dawley rat brain at 11.9 to 12.1 uCi, iv after 0.5 hrs by liquid scintillation counting; assay type: ADME, organism-based; conditions: in vivo
Blood [8] = test: Drug uptake in Sprague-Dawley rat blood at 11.9 to 12.1 uCi, iv after 0.5 hrs by liquid scintillation counting; assay type: ADME, organism-based; conditions: in vivo
[9] = Drug uptake in Sprague-Dawley rat diaphragm at 11.9 to 12.1 uCi, iv after 2 hrs by liquid scintillation counting; assay type: ADME, organism-based; conditions: in vivo
[10] = Drug uptake in Sprague-Dawley rat ventral prostate at 11.9 to 12.1 uCi, iv after 2 hrs by liquid scintillation counting; assay type: ADME, organism-based, Prostate gland; conditions: in vivo; outline: as §1
[11] = Drug uptake in Sprague-Dawley rat ventral prostate at 11.9 to 12.1 uCi, iv after 0.5 hrs by liquid scintillation counting; assay type: ADME, organism-based, Prostate gland; conditions: in vivo
Lung [12] = test: Drug uptake in Sprague-Dawley rat lung at 11.9 to 12.1 uCi, iv after 0.5 hrs by liquid scintillation counting; assay type: ADME, organism-based; conditions: in vivo
Adrenal [13] = test: Drug uptake in Sprague-Dawley rat adrenal at 11.9 to 12.1 uCi, iv after 2 hrs by liquid scintillation counting; assay type: ADME, organism-based, Adrenal gland; conditions: in vivo; outline: as §2
Adrenal [14] = test: Drug uptake in Sprague-Dawley rat adrenal at 11.9 to 12.1 uCi, iv after 0.5 hrs by liquid scintillation counting; assay type: ADME, organism-based, Adrenal gland; conditions: in vivo
Kidney [15] = test: Drug uptake in Sprague-Dawley rat kidney at 11.9 to 12.1 uCi, iv after 2 hrs by liquid scintillation counting; assay type: ADME, organism-based; conditions: in vivo, in the assay text read “gamma counting” for “liquid scintillation counting”; outline: as §1
[16] = Drug uptake in Sprague-Dawley rat diaphragm at 11.9 to 12.1 uCi, iv after 0.5 hrs by liquid scintillation counting; assay type: ADME, organism-based; conditions: in vivo; outline: as §2
Spleen [17] = test: Drug uptake in Sprague-Dawley rat spleen at 11.9 to 12.1 uCi, iv after 0.5 hrs by liquid scintillation counting; assay type: ADME, organism-based; conditions: in vivo
[18] = Drug uptake in Sprague-Dawley rat dorsolateral prostate at 11.9 to 12.1 uCi, iv after 0.5 hrs by liquid scintillation counting; assay type: ADME, organism-based, Prostate gland; conditions: in vivo
Liver [19] = test: Drug uptake in Sprague-Dawley rat liver at 11.9 to 12.1 uCi, iv after 0.5 hrs by liquid scintillation counting; assay type: ADME, organism-based; conditions: in vivo; outline: as §1
Spleen [20] = test: Drug uptake in Sprague-Dawley rat spleen at 11.9 to 12.1 uCi, iv after 2 hrs by liquid scintillation counting; assay type: ADME, organism-based; conditions: in vivo, in the assay text read “well-scintillation gamma counting” for “liquid scintillation counting”; outline: as §1
Brain [21] = test: Drug uptake in Sprague-Dawley rat brain at 11.9 to 12.1 uCi, iv after 2 hrs by liquid scintillation counting; assay type: ADME, organism-based; conditions: in vivo
[22] = Drug uptake in Sprague-Dawley rat bone marrow at 11.9 to 12.1 uCi, iv after 2 hrs by liquid scintillation counting; assay type: ADME, organism-based; conditions: in vivo
Blood [23] = test: Drug uptake in Sprague-Dawley rat blood at 11.9 to 12.1 uCi, iv after 2 hrs by liquid scintillation counting; assay type: ADME, organism-based; conditions: in vivo
Duodenum [24] = test: Drug uptake in Sprague-Dawley rat duodenum at 11.9 to 12.1 uCi, iv after 2 hrs by liquid scintillation counting; assay type: ADME, organism-based; conditions: in vivo, in the assay text read “gamma counting” for “liquid scintillation counting”; outline: as §2
Heart [25] = test: Drug uptake in Sprague-Dawley rat heart at 11.9 to 12.1 uCi, iv after 0.5 hrs by liquid scintillation counting; assay type: ADME, organism-based; conditions: in vivo
Testes [26] = test: Drug uptake in Sprague-Dawley rat testes at 11.9 to 12.1 uCi, iv after 2 hrs by liquid scintillation counting; assay type: ADME, organism-based, Testis; conditions: in vivo, in the assay text read “well-scintillation gamma counting” for “liquid scintillation counting”; outline: as §1
Heart [27] = test: Drug uptake in Sprague-Dawley rat heart at 11.9 to 12.1 uCi, iv after 2 hrs by liquid scintillation counting; assay type: ADME, organism-based; conditions: in vivo, in the assay text read “gamma counting” for “liquid scintillation counting”; outline: as §2
Pancreas [28] = test: Drug uptake in Sprague-Dawley rat pancreas at 11.9 to 12.1 uCi, iv after 0.5 hrs by liquid scintillation counting; assay type: ADME, organism-based; conditions: in vivo; outline: as §1
Duodenum [29] = test: Drug uptake in Sprague-Dawley rat duodenum at 11.9 to 12.1 uCi, iv after 0.5 hrs by liquid scintillation counting; assay type: ADME, organism-based; conditions: in vivo
Pituitary gland [30] = test: Drug uptake in Sprague-Dawley rat pituitary at 11.9 to 12.1 uCi, iv after 2 hrs by liquid scintillation counting; assay type: ADME, organism-based; conditions: in vivo, in the assay text read “well-scintillation gamma counting” for “liquid scintillation counting”; outline: as §1
Thyroid gland [31] = test: Drug uptake in Sprague-Dawley rat thyroid at 11.9 to 12.1 uCi, iv after 2 hrs by liquid scintillation counting; assay type: ADME, organism-based; conditions: in vivo, in the assay text read “well-scintillation gamma counting” for “liquid scintillation counting”; outline: as §1
Pituitary gland [32] = test: Drug uptake in Sprague-Dawley rat pituitary at 11.9 to 12.1 uCi, iv after 0.5 hrs by liquid scintillation counting; assay type: ADME, organism-based; conditions: in vivo
Kidney [33] = test: Drug uptake in Sprague-Dawley rat kidney at 11.9 to 12.1 uCi, iv after 0.5 hrs by liquid scintillation counting; assay type: ADME, organism-based; conditions: in vivo
Lung [34] = test: Drug uptake in Sprague-Dawley rat lung at 11.9 to 12.1 uCi, iv after 2 hrs by liquid scintillation counting; assay type: ADME, organism-based; conditions: in vivo, in the assay text read “gamma counting” for “liquid scintillation counting”; outline: as §1

Drug uptake (Liver [1]): 1.042 % ID/g
Drug uptake (Pancreas [2]): 0.349 % ID/g
Drug uptake [3]: 0.483 % ID/g
Drug uptake [4]: 0.614 % ID/g
Drug uptake (Thyroid gland [5]): 5.001 % ID/g
Drug uptake (Testes [6]): 0.154 % ID/g
Drug uptake (Brain [7]): 1.791 % ID/g
Drug uptake (Blood [8]): 0.05 % ID/g
Drug uptake [9]: 0.114 % ID/g
Drug uptake [10]: 0.588 % ID/g
Drug uptake [11]: 0.673 % ID/g
Drug uptake (Lung [12]): 1.993 % ID/g
Drug uptake (Adrenal [13]): 1.84 % ID/g
Drug uptake (Adrenal [14]): 2.287 % ID/g
Drug uptake (Kidney [15]): 2.225 % ID/g
Drug uptake [16]: 0.241 % ID/g
Drug uptake (Spleen [17]): 1.402 % ID/g
Drug uptake [18]: 0.657 % ID/g
Drug uptake (Liver [19]): 1.069 % ID/g
Drug uptake (Spleen [20]): 1.511 % ID/g
Drug uptake (Brain [21]): 1.255 % ID/g
Drug uptake [22]: 0.569 % ID/g
Drug uptake (Blood [23]): 0.038 % ID/g
Drug uptake (Duodenum [24]): 0.349 % ID/g
Drug uptake (Heart [25]): 0.367 % ID/g
Drug uptake (Testes [26]): 0.163 % ID/g
Drug uptake (Heart [27]): 0.174 % ID/g
Drug uptake (Pancreas [28]): 0.737 % ID/g
Drug uptake (Duodenum [29]): 1.053 % ID/g
Drug uptake (Pituitary gland [30]): 0.684 % ID/g
Drug uptake (Thyroid gland [31]): 3.114 % ID/g
Drug uptake (Pituitary gland [32]): 0.899 % ID/g
Drug uptake (Kidney [33]): 3.598 % ID/g
Drug uptake (Lung [34]): 1.065 % ID/g
Structure (SMILES): CN(C)Cc1ccc(CN(C)C)c([125I])c1

From ChEMBL document CHEMBL3227952, “Potential organ- or tumor-imaging agents. 18. Radioiodinated diamines and bisquaternaries” (J Med Chem, 1979)
